Reference: ChEMBL document CHEMBL1152166, “Activation and inhibition of leukotriene A4 hydrolase aminopeptidase activity by diphenyl ether and derivatives” (Bioorg Med Chem Lett, 2008)
The source made the active and inactive calls. No cut-off for these calls is given here.

How the values were obtained:
[1] = molecular target: T1, Leukotriene A-4 hydrolase (Homo sapiens, UniProt P09960); test: Inhibition of aminopeptidase activity of human recombinant leukotriene A4 hydrolase expressed in Escherichia coli assessed as p-nitroanilide release by spectrophotometry
T1 sequence (P09960 whole entry): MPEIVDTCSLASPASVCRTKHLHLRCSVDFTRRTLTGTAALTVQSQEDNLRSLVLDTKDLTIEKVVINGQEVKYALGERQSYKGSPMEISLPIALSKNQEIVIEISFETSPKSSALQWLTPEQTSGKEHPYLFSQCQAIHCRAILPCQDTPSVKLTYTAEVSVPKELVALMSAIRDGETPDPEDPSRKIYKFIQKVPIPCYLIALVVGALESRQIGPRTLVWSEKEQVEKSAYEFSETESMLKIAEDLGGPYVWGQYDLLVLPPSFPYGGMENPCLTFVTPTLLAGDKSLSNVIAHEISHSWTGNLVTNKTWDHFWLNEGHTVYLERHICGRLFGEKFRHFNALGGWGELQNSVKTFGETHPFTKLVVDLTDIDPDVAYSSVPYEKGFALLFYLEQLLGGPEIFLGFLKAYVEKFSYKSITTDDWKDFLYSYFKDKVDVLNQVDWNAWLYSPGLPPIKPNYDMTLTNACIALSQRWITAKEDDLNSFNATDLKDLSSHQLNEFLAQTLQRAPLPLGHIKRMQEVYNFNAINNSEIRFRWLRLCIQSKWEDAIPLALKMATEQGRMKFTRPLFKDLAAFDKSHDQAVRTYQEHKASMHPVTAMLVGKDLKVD
Outline: (§1)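 Recombinant human LTA4H, expressed from a pET 21a construct in E. coli and purified by ammonium sulfate precipitation, anion-exchange and gel filtration. Aminopeptidase activity was read spectrophotometrically as p-nitroanilide released from Ala-pNA. Values are the average of three experiments with standard deviation. Substrate dependence was examined by Lineweaver–Burk analysis to give apparent Km, Vmax, KA, α and β.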

[2] = molecular target: T2, Leukotriene A-4 hydrolase (Homo sapiens) (UniProt P09960); test: Inhibition of epoxide hydrolase activity of human recombinant leukotriene A4 hydrolase expressed in Escherichia coli assessed as LTB4 production at 100 uM by RP-HPLC
T2 sequence (whole entry): T1 sequence (P09960 whole entry)

[3] = molecular target: T1, Leukotriene A-4 hydrolase; test: Activation of aminopeptidase activity of human recombinant leukotriene A4 hydrolase expressed in Escherichia coli assessed as p-nitroanilide release by spectrophotometry; outline: as §1
[4] = molecular target: T2, Leukotriene A-4 hydrolase (Homo sapiens); test: Activation of aminopeptidase activity of human recombinant leukotriene A4 hydrolase expressed in Escherichia coli assessed as p-nitroanilide release at 100 uM by spectrophotometry; outline: as §1
[5] = molecular target: T1, Leukotriene A-4 hydrolase; test: Inhibition of epoxide hydrolase activity of human recombinant leukotriene A4 hydrolase expressed in Escherichia coli assessed as LTB4 production by RP-HPLC
[6] = molecular target: T2, Leukotriene A-4 hydrolase (Homo sapiens); test: Activation of aminopeptidase activity of human recombinant leukotriene A4 hydrolase expressed in Escherichia coli by spectrophotometry in presence of >0.65 mM […]; outline: as §1
[7] = molecular target: T2, Leukotriene A-4 hydrolase (Homo sapiens); test: Inhibition of aminopeptidase activity of human recombinant leukotriene A4 hydrolase expressed in Escherichia coli by spectrophotometry in presence of <0.65 mM […]; outline: as §1

Structure (SMILES)	IC50 [1] [µM]	Activity [2]	AC50 [3] [µM]	Activity [4]	IC50 [5] [µM]	Activity [6]	Activity [7]
CCCCCOc1ccc(Oc2ccccc2)cc1	4.13	inactive	–	–	–	–	–
CCCCOc1ccc(Oc2ccc(O)cc2)cc1	5.56	inactive	–	–	–	–	–
CCOc1ccc(Oc2ccc(O)cc2)cc1	–	inactive	14.8	Active	–	–	–
COc1ccc(Oc2ccc(O)cc2)cc1	–	inactive	17	Active	–	–	–
COc1ccc(Oc2ccccc2)cc1	–	inactive	3.39	Active	–	–	–
CCOc1ccc(Oc2ccccc2)cc1	–	inactive	2.82	Active	–	–	–
Oc1ccc(Oc2ccccc2)cc1	–	inactive	11.1	Active	–	–	–
CCCCOc1ccc(Oc2ccccc2)cc1	5.72	inactive	–	–	–	–	–
NCCOc1ccc(Oc2ccccc2)cc1	0.228	–	–	–	0.035	–	–
c1ccc(Oc2ccccc2)cc1 [DIPHENYLETHER]	–	inactive	6.01	Active	–	–	–
CCCOc1ccc(Oc2ccc(O)cc2)cc1	5.69	inactive	–	–	–	–	–
CCCOc1ccc(Oc2ccccc2)cc1	–	inactive	–	–	–	Active	Active
CCCCCOc1ccc(Oc2ccc(O)cc2)cc1	2.48	inactive	–	–	–	–	–
